RBBP9 inh: human RBBP9 inhibitors, primary screen, biochemical, fluorescence polarization, FP-Rh probe, HTS | Serine hydrolase RBBP9 (Homo sapiens), O75884 | recombinant RBBP9 | inhibition, % at 7.94 µM | 220,000 tested, 0.2% active | AID 1515, 2009;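 active = inhibition above the campaign mean of all tested compounds plus 3 SD, cut at about 14% in these data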;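 also: plate controls were DMSO wells with RBBP9 for no effect and wells lacking RBBP9 protein for full effect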
Target sequence (O75884 whole entry, looked up): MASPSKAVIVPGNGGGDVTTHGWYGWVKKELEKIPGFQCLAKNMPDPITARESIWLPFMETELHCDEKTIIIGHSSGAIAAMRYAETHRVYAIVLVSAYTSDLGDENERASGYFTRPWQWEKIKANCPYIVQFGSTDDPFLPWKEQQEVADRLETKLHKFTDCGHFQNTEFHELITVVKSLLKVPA
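Measured by: FP readout at 525/598 nm; material: recombinant human RBBP9; also added: Serine-hydrolase probe FP-Rh, 375 nM pre-mixing; medium: Tris buffer pH 8.0, NaCl, Pluronic; replication: one well per compound; doses: one concentration, 7.94 µM nominal, 0.794% DMSO; timing: preincubation 30 min plus labeling 45 min at 25 °C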
pPAFAH inh: pPAFAH enzyme inhibitors, primary screen, biochemical, fluorescence polarization, human; recombinant pPAFAH, FP-rhodamine probe fluorescence polarization; inhibition, % at 3.39 µM; 330,000 tested, 1.5% active;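 active = inhibition above the mean inhibition across the screen plus 3 SD, cut at about 25% in these data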;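 also: inhibitors block binding of the rhodamine activity-based probe so polarization drops; 0% = enzyme with DMSO and 100% = wells lacking pPAFAH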
PAFAH2 FP inh: PAFAH2 enzyme inhibitors, primary screen, biochemical, fluorescence polarization, human; Platelet-activating factor acetylhydrolase 2, cytoplasmic (Homo sapiens), Q99487; recombinant PAFAH2, FP-rhodamine activity probe; inhibition, % at 3.39 µM; 340,000 tested, 0.99% active; AID 492956, 2010;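 active = inhibition above the mean over all tested compounds plus 3 SD, cut at about 30% in these data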;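 also: inhibitors block probe labeling of enzyme so polarization drops; 0% = enzyme with DMSO and 100% = wells lacking PAFAH2 protein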
PAFAH1B3 FP inh: PAFAH1B3 enzyme inhibitors, primary screen, biochemical, fluorescence polarization, human | Platelet-activating factor acetylhydrolase IB subunit alpha1 (Homo sapiens), Q15102 | recombinant PAFAH1B3, FP-rhodamine probe | inhibition, % at 3.39 µM | AID 492972, 2010 | 340,000 tested, 0.28% active;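 active = inhibition above the screen-wide average of all tested compounds plus 3 SD, cut at about 25% in these data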;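 also: 0% = enzyme with DMSO only and 100% = wells lacking PAFAH1B3 protein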
Target sequence (Q15102 whole entry, looked up): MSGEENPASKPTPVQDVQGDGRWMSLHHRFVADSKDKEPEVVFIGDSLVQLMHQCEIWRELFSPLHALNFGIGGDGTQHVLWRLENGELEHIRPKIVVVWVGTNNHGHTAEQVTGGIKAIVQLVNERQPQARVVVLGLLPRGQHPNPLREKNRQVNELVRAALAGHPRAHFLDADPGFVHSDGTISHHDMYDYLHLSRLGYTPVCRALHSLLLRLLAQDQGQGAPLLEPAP
PAFAH1B2 FP inh: PAFAH1B2 enzyme inhibitors, primary screen, biochemical, fluorescence polarization, human. AID 492953, 2010. 340,000 tested, 1.2% active. inhibition, % at 3.39 µM. recombinant PAFAH1B2, FP-rhodamine activity probe. Platelet-activating factor acetylhydrolase IB subunit alpha2 (Homo sapiens), P68402;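 active = inhibition above the mean of all tested compounds plus 3 SD, cut at about 24% in these data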;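 also: 0% = enzyme with DMSO and 100% = wells lacking PAFAH1B2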
Target sequence (P68402 whole entry, looked up): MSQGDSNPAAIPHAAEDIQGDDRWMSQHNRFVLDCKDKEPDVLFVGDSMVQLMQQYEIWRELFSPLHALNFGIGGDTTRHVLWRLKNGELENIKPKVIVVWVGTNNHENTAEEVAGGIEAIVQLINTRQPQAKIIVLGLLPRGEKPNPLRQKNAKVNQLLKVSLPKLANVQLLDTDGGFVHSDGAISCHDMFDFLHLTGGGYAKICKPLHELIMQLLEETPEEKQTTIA
PAFAH1B3 conf FP: PAFAH1B3 enzyme inhibitors, confirmation, biochemical, fluorescence polarization, human. shares compounds with PAFAH1B3 FP inh. recombinant PAFAH1B3, FP-Rh activity-based probe. inhibition, % at 3.39 µM. 390 tested, 30% active. AID 493032, 2011;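 active = average inhibition over triplicate runs above the hit cutoff set in the earlier primary screen, cut at about 25% in these data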;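 also: 0% = enzyme with DMSO and 100% = wells lacking PAFAH1B3 protein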
Active calls of the source: *; · = no result given. Sampled rows, rich in hits. Any-hit rate of the full collection: about 2.7%.

SMILES | RBBP9 inh | pPAFAH inh | PAFAH2 FP inh | PAFAH1B3 FP inh | PAFAH1B2 FP inh | PAFAH1B3 conf FP
COc1ccc(-n2c(=O)c3ccccc3n(CC(=O)OCc3ccccc3)c2=O)cc1OC | 3 | 5 | 4 | 2 | -1 | ·
O=C(COC(=O)c1cc(-c2cccc3ccccc23)nc2ccccc12)NC1CCS(=O)(=O)C1 (stereo not given) | -6 | 15 | 25 | 29* | 21 | 14
O=C1C(Cl)=C(Nc2ccc3cn[nH]c3c2)C(=O)c2ccccc21 | 13 | 11 | 19 | 38* | 15 | 27*
C[C@H](CO)N1C[C@H](C)[C@H](CN(C)S(=O)(=O)c2cccs2)Oc2ccc(NC(=O)Nc3ccc4c(c3)OCO4)cc2CC1=O | · | 11 | 17 | 28* | 18 | 12
C=CCn1c(NC(=O)c2ccc(Br)o2)c(S(=O)(=O)c2ccccc2)c2nc3ccccc3nc21 | -9 | 6 | 25 | 53* | 17 | 6
O=C(COC(=O)C1=Cc2ccccc2OC1)NCc1ccco1 | -3 | 4 | 20 | -4 | -7 | ·
O=C(O)CCc1ccc(-c2cccs2)n1Cc1ccco1 | 2 | 19 | 3 | 6 | 8 | ·
Cc1ccc(S(=O)(=O)/N=C2\C(=O)c3ccccc3C([O-])=C2n2cc[n+](CCC(C)C)c2)cc1 | -8 | 10 | 5 | 26* | 7 | 22
COc1ccc(C(=O)NCCC2=CCCCC2)cc1S(=O)(=O)N1CCOCC1 | · | 7 | -6 | 1 | 8 | ·
CCn1ncc(Cl)c1C(=O)Nc1cc([N+](=O)[O-])ccc1OC | -5 | 6 | 4 | 3 | 3 | ·
O=C1N/C(=C\c2ccc(O)cc2)C(=O)c2ccccc21 | -12 | 3 | 3 | 33* | 10 | 25
Cn1nc(C(C)(C)C)c(NC(=O)c2ccc(F)cc2)c1C(C)(C)C | -12 | 1 | -4 | 31* | -2 | 7
COc1ccccc1NC(=O)COC(=O)c1ccccc1C(=O)N1CCN(c2ccccc2)CC1 | -2 | -2 | -2 | 12 | 0 | ·
CC1(c2nnc(-c3ccncc3)o2)CC(c2ccc(F)cc2)=NO1 (stereo not given) | · | 0 | -32 | 26* | 6 | 10
O=C(NCc1ccncc1)C12CC3CC(CC(C3)C1)C2 | -9 | 1 | 5 | 0 | 9 | ·
CC(NC1=CC(=O)c2cccnc2C1=O)C(O)c1ccccc1 (stereo not given) | · | · | 15 | 56* | 13 | 43*
COc1ccc(-c2csc(N)n2)cc1F | -9 | -3 | 9 | 8 | 1 | ·
O=C(COC(=O)c1ccc([N+](=O)[O-])s1)Nc1ncc(C(F)(F)F)cc1Cl | -2 | 14 | 25 | 30* | 11 | 10
CCc1nnc(NC(=O)c2sc3nc4cc(C)ccc4cc3c2N)s1 | 2 | 3 | 12 | 27* | 19 | 20
O=C(O)c1ccc(Nc2nc(-c3ccc([N+](=O)[O-])cc3)nc3ccccc23)cc1 | · | · | 11 | 26* | 8 | 14
Cc1ccc(NC(=O)COC(=O)C2=COCCO2)c([N+](=O)[O-])c1 | -6 | 4 | 3 | 6 | 3 | ·
COc1cc2cc(CN(Cc3cccs3)C(=S)Nc3ccccc3)c(=O)[nH]c2cc1OC | -7 | -10 | -35 | 5 | -11 | ·
O=C1C(=O)c2c(ccc3ccccc23)-c2ccccc21 | · | · | 29 | 56* | 11 | 17
COc1cc(NS(=O)(=O)c2ccc(NC(=S)NC(=O)/C=C/c3ccco3)cc2)ncn1 | -6 | · | 27 | 29* | 9 | 17
O=C(NC(NC(=S)Nc1c(Cl)cccc1Cl)C(Cl)(Cl)Cl)c1cccc([N+](=O)[O-])c1 (stereo not given) | -1 | -7 | -41 | -19 | -11 | ·
SMILES | RBBP9 inh | pPAFAH inh | PAFAH2 FP inh | PAFAH1B3 FP inh | PAFAH1B2 FP inh | PAFAH1B3 conf FP
C[C@@H]1CN([C@@H](C)CO)C(=O)Cc2cc(NS(=O)(=O)c3cn(C)cn3)ccc2O[C@@H]1CN(C)C(=O)Nc1ccccc1 | · | 6 | -4 | 26* | 3 | 10
COc1ccc(N2CCN(Cc3nc4ccsc4c(=O)[nH]3)CC2)cc1 | -4 | 0 | -1 | 5 | 1 | ·
N#C/C(=C/c1cn[nH]c1-c1cccc(Br)c1)C(=O)O | -2 | -2 | 6 | 6 | 5 | ·
O=C(Cc1ccccc1)O/N=C1\CCCc2ccccc21 | 5 | 5 | -3 | 3 | 5 | ·
COc1ccc(NC(=O)CC2(CC(=O)O)CCCC2)cn1 | 5 | 1 | -2 | 9 | 4 | ·
CCN(CC)CCN(CC(=O)Nc1c(C)cc(C)cc1C)C(=O)c1ccccc1 | · | 2 | -3 | 11 | 6 | ·
CNC(=O)c1[nH]nc2c1CCc1cc(OC)ccc1-2 | · | 0 | 29 | 28* | 15 | 9
Cc1c(NC(=O)/C(C#N)=C/c2ccc(-c3ccc(Cl)c(Cl)c3)o2)c(=O)n(-c2ccccc2)n1C | -5 | 12 | -5 | -10 | 3 | ·
COc1ccc(C(=O)OCC(=O)c2c(N)n(C)c(=O)n(C)c2=O)c(OC)c1OC | · | -4 | 4 | 26* | 5 | 9
O=C(NNc1ccccc1[N+](=O)[O-])Nc1ccc(Cl)c(Cl)c1 | -16 | -2 | -10 | 1 | 4 | ·
Cc1[nH]c2ccccc2c1CCNC(=O)c1ccc2c(c1[N+](=O)[O-])C(=O)c1ccccc1C2=O | -9 | 17 | 18 | 44* | 20 | 67*
Cn1c2ccccc2c(=O)c2ccc(C#Cc3ccc(N)cc3)cc21 | · | 24 | -13 | 35* | 2 | 17
O=[N+]([O-])c1ccccc1Nc1c2ccccc2nc2ccccc12 | -7 | 1 | -3 | 10 | 4 | ·
O=C1C=C(Nc2ccccc2)c2ccccc2C1=O | -2 | · | 7 | 62* | 9 | 30*
O=C(O)/C=C\C(=O)Nc1ccc(F)c(F)c1F | 1 | -3 | -4 | 4 | 3 | ·
COC(=O)c1ccc(C2NCCc3cc(OC)c(OC)cc32)cc1 (stereo not given) | · | -2 | 5 | 6 | 0 | ·
Cc1cc(C(=O)COC(=O)c2ccc(N)c([N+](=O)[O-])c2)c(C)n1Cc1ccc2c(c1)OCO2 | -8 | 2 | 10 | -4 | 0 | ·
COc1ccccc1N(/N=C1\Sc2ccccc2C1=O)C(C)=O | -8 | 11 | 4 | 51* | 10 | 54*
COc1ccc2[nH]c(C(=O)N/N=C/c3ccc(O)cc3O)cc2c1 | · | · | 16 | 48* | 23 | 24
CC1CC(C)CN(CCCNC(=O)c2ccc(CS(=O)(=O)Cc3ccccc3F)o2)C1 (stereo not given) | 1 | 6 | 1 | 8 | 0 | ·
COc1ccccc1NS(=O)(=O)c1cccc(C(=O)NCC(c2ccc(F)cc2)N2CCOCC2)c1 (stereo not given) | · | 6 | -2 | 32* | 2 | 9
CC(=O)N(Cc1ccc(F)cc1)C1=C(NCc2ccccc2)C(=O)c2ccccc2C1=O | -2 | · | 8 | 42* | 11 | 25
Fc1ccc(CNn2cnnc2SCc2ccc(F)cc2)cc1 | -5 | 8 | 0 | 6 | 16 | ·

Screens as filed in PubChem.
